Source: PubChem BioAssay (several laboratories)
Shown are actives, neighbours in structure and some others; about 1.3% of the full set was active somewhere.
Rpn11 block = Rpn11 (human) deubiquitinase inhibition | O00487 | human 26S proteasome, Ub4-pepOG fluorescence polarization; 20S core pre-blocked with epoxomicin | inhibition, % at 20 µM | hit rate 0.59% among 360,000;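 active means inhibition at 20 µM, scaled to each plate's controls, above about 33%, limit read from the data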
HNF4A DNA FP = change in binding of human HNF4 alpha to DNA | HNF4a-FITC DNA binding, fluorescence polarization, 1 h | activity change, % at 10 µM | hit rate 0.3% among 360,000 | AID 1224865; in the data active means activity change above about 30%, passing the limit was not always enough
TPT1 inh = C. albicans TPT1 enzyme inhibition | recombinant caTPT1, FP RNA substrate dephosphorylation | inhibition, % at 5 µM | hit rate 0.81% among 300,000;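 active means inhibition above the mean of all tested compounds plus 3 SD, set per screening campaign, cut at about 24% in these data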;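 further: plate controls were DMSO alone for no effect and ferristatin control at 100 nM for full effect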
aDG glyco act = alpha-DG glycosylation activation; hit rate 0.22% among 360,000; activation, % at 10 µM; AID 624168; Pro5-aDG cells, alpha-DG glycosylation AlphaScreen (IIH6); 0% Pro5, 100% B10-LARGE cell signal;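 active means activation of at least 8% versus controls, or a plate z-score of at least 8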;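 further: Pro5 are CHO cells carrying HIG-tagged alpha-DG that lacks glycosylation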
CSN inh = blocks human CSN-mediated cullin deneddylation. Q92905. Purified CSN, SCF-Nedd8-OG deneddylation, fluorescence polarization. inhibition, % at 12.5 µM. hit rate 0.38% among 360,000;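 active means pattern-corrected inhibition above about 35%, with an unprinted fluorescence ratio check between 0.5 and 1.5, limit read from the data, passing the limit was not always enough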;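 further: 0% = enzyme with substrate and 100% = substrate without enzyme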
Target sequence (Q92905 whole entry, looked up, one chain of several): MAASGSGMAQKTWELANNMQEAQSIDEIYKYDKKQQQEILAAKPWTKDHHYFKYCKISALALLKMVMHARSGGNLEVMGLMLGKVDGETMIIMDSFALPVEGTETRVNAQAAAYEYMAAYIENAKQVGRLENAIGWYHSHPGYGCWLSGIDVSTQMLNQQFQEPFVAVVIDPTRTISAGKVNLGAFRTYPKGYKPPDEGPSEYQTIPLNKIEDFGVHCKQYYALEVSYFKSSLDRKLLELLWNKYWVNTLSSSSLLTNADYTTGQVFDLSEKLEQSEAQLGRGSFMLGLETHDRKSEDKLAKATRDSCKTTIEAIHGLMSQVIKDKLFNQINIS
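Schedule: reaction 90 min, room temperature / Assay system: HEK293T-derived human Csn5 enzyme / Input: Csn5 at 0.24 nM final / Measure: inhibition of Csn5 cleavage, % / Control set: substrate-only high control, full reaction low control / Technique: fluorescence polarization of the substrate / Buffer or medium: Tris/NaCl/DTT buffer, pH 7.5 / Reagent: SCFSkp2-Nedd8OG substrate at 10 nM final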
XiGFP reactiv = X-chromosome reactivation activator; hit rate 0.055% among 360,000; AID 743238; XiGFP mouse fibroblasts, % GFP-positive cells imaging, 3 d; cells co-treated with 5-aza-dC sensitizer; scaled so ellipticine positive control = 100%; activation, % at 7.58 µM;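 active means mean normalized replicate activation at least 10% and every replicate at or above 10%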;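 further: 0% = median of on-plate neutral control wells and 100% = ellipticine 6 µM median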
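Assay system: SV40-immortalized XiGFP fibroblast cells, line 68-5-11; buffer or medium: DMEM plus 5-aza-dC sensitizer; compound: one concentration, pinned; timing: compounds 3 days, fix/stain 15 min at room temperature; benchmarks: positive control ellipticine, 6 µM final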
TPT1 inh confirm = TPT1 (C. albicans) inhibition, confirmation. shares compounds with TPT1 inh. recombinant caTPT1, fluorescence polarization, RNase T1 coupled. inhibition, % at 5 µM. hit rate 74% among 2,400;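 active means inhibition above the primary screen limit, the mean inhibition of all tested compounds plus 3 SD, cut at about 25% in these data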
RNase T1 inh = RNase T1 inhibition in TPT1 counter-screen. inhibition, % at 5 µM. RNase T1 cleavage, fluorescence polarization, 1536-well. hit rate 83% among 2,400. shares compounds with TPT1 inh;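 active means inhibition above the solvent-only control well mean plus 3 SD, limit set per screening run, cut at about 23% in these data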;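 further: plate controls were DMSO wells with enzyme for no effect and wells without RNase T1 for full effect; inhibitors block cleavage so intact labeled substrate keeps polarization high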
Target sequence (P00651 whole entry, looked up): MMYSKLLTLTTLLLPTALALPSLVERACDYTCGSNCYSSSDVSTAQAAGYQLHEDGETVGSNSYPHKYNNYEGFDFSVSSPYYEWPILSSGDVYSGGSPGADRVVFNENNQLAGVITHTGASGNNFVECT
* marks the source's active call; other numbers are inactive results; · = no result shown.

SMILES	Rpn11 block	HNF4A DNA FP	TPT1 inh	aDG glyco act	CSN inh	XiGFP reactiv	TPT1 inh confirm	RNase T1 inh
CN(C)c1ccc(/C=C2\N=C(c3ccc(Cl)c([N+](=O)[O-])c3)NC2=O)cc1	37	23	53*	0	19	0	86*	94*
N#C/C(=C\c1c(N2CCCCCC2)nc2ccccn2c1=O)C(=O)NCc1ccco1	18	-2	1	0	0	0	·	·
CN(C)S(=O)(=O)c1cc(NC(=O)CN2CCc3ccccc32)ccc1Cl	-3	1	-30	0	-16	0	·	·
CCOC(=O)c1sc2nc(CSc3ccccc3Cl)[nH]c(=O)c2c1C	·	13	16	0	3	0	·	·
CCCCCCCCNC(=O)c1ccc(C)cc1	·	·	37*	·	·	0	13	20
C[C@H]1CCCCO[C@@H](CN(C)C(=O)NC2CCCCC2)[C@@H](C)CN([C@@H](C)CO)C(=O)c2cc(NC(=O)c3ccncc3)ccc2O1	·	·	·	·	·	0	·	·
CN(C)c1ccc(/C=C2\SC(=O)N(CC(O)Cn3c4ccccc4c4ccccc43)C2=O)cc1 (stereo unspecified)	5	6	76*	0	-6	0	52*	72*
C[C@@H]1CCCCO[C@@H](CN(C)Cc2ccc(C(=O)O)cc2)[C@H](C)CN([C@H](C)CO)C(=O)c2cc(NC(=O)NC3CCCCC3)ccc2O1	·	·	·	·	·	0	·	·
COc1ccc2c3c(n(C)c2c1)[C@H](CO)N(C(=O)Cc1ccccn1)CC31CN(CC2CCOCC2)C1	·	·	·	·	·	0	·	·
CCOc1ccc(C2=C/C(=C/c3cccnc3)C(=O)O2)cc1	13	11	83*	0	12	·	69*	78*
Cc1cccc(S(=O)(=O)c2c(N)n(/N=C/c3cccnc3)c3nc4ccccc4nc23)c1	0	-1	33*	0	0	·	53*	70*
COc1ccc(NS(=O)(=O)c2cccc(NC(=O)c3ccc(Cl)nc3)c2)cc1	-3	2	0	8.5*	4	0	·	·
Cc1cc(Oc2ccc(C(C)(C)C)cc2)nc(N2CCOCC2)n1	-2	-2	-2	1	8	·	·	·
O=C(N[C@H]1CC[C@H](CCNS(=O)(=O)c2ccc(Cl)cc2)O[C@H]1CO)c1cccnc1	·	·	·	·	·	0	·	·
N#CC(C#N)=C/C=C(\Nc1ccc(Cl)cc1)c1ccc(Cl)cc1	14	1	70*	0	108	0	13	19
CN1c2ccc(C#Cc3ccccc3)cc2[C@H]2[C@H](CCN2S(=O)(=O)c2ccccc2F)[C@H]1CO	·	·	·	·	·	0	·	·
CNc1ccc(Br)cc(C(=O)/C=C/c2cc(OC)ccc2OC)c1=O	0	-4	66*	0	16	·	63*	76*
COc1ccc(C(=O)Nc2ccc3c(c2)OC[C@@H](C)N(C(C)=O)C[C@H](C)[C@H](OC)CN(C)C3=O)cc1	·	·	·	·	·	0	·	·
C[C@H]1CN([C@@H](C)CO)S(=O)(=O)c2ccc(C#CC3(O)CCCC3)cc2O[C@@H]1CN(C)C(=O)c1ccncc1	·	·	·	·	·	-1	·	·
Cc1ccc(S(=O)(=O)/N=C2\C(=O)c3ccccc3C([O-])=C2n2cc[n+](CCC(C)C)c2)cc1	10	-1	0	4	4	·	·	·
O=C(N/N=C/c1cc(Br)c(O)c(Br)c1O)c1ccc2c(c1)OCCO2	-6	-2	0	0	4	0	·	·
COc1ccc(C(=O)c2sc3nc(-c4ccccc4)ccc3c2N)cc1	64*	28	82*	0	6	·	85*	92*
O=C(O)c1ccc(N/N=C/c2cc3cc4c(cc3nc2Cl)OCCO4)cc1	21	5	27*	0	5	0	38*	48*
FC(F)(F)c1ccc(-c2n[nH]c(=S)o2)nc1	4	2	5	0	1	0	·	·
Cc1noc(C)c1NC(=O)Nc1ccc2c(c1)C(=O)N([C@@H](C)CO)C[C@H](C)[C@@H](CN(C)CC1CCCCC1)O2	·	·	·	·	·	-1	·	·
SMILES	Rpn11 block	HNF4A DNA FP	TPT1 inh	aDG glyco act	CSN inh	XiGFP reactiv	TPT1 inh confirm	RNase T1 inh
CCCCCCc1cc2cc(-c3nnc(-c4ccccc4OC)o3)c(=O)oc2cc1O	·	88	97*	1	87	·	97*	114*
Cc1c(-c2ccc(O)cc2)nc2nc(-c3ccccc3)c(-c3ccccc3)nn12	·	·	27*	·	·	·	49*	67*
Cc1ccc(N=Nc2[nH]c3ccccc3c2O)cc1	-25	7	24*	0	8	0	-8	3
CCOC(=O)c1sc2nc(C)nc(SCC(=O)NC(C)CCc3ccccc3)c2c1C (stereo unspecified)	32	17	25*	0	7	0	41*	51*
CC(NC(=O)/C(C#N)=C/c1ccc(C(=O)O)cc1)c1ccccc1 (stereo unspecified)	1	4	-5	1	5	0	·	·
O=C1NCCOCn2nncc2CC[C@H]1Cc1ccc(Cl)cc1	·	·	·	·	·	0	·	·
Cc1ccccc1/C=N/Nc1nc2ccccc2[nH]1	-5	3	-4	0	-7	0	·	·
Cc1sc(NC(=O)c2sc3nc4c(C)cccc4cc3c2N)c(C#N)c1C	32	21	25*	0	22	·	30*	43*
CCCc1cc(C(=O)Cc2ccc(C(=O)OCC)o2)c(O)cc1O	27	17	24*	0	8	·	20	30*
C[C@H]1CN([C@@H](C)CO)C(=O)c2c(c3ccccc3n2C)-c2ccccc2CO[C@H]1CN(C)CC1CCCCC1	·	·	·	·	·	1	·	·
COc1ccc(-c2cc(C(F)(F)F)c3c(n2)sc2c(O)cc(=O)[nH]c23)c(OC)c1	·	90	69*	0	123	0	82*	85*
COc1cc(/C=C2\SC(=S)N(c3cccnc3)C2=O)ccc1O	·	0	23	0	149	0	·	·
NC1CCCCC1N=Cc1c(O)n(CCc2ccc(F)cc2)c(=O)[nH]c1=O (stereo unspecified)	8	-6	·	0	-3	·	·	·
CCOc1ccc(N2C(=O)C3Sc4[nH]c(=O)sc4C(/C=C/c4ccccc4)C3C2=O)cc1 (stereo unspecified)	·	34	51*	0	16	0	34*	40*
COc1cc(/C=C2\SC(=O)N(CC(=O)Nc3ccccc3F)C2=O)cc(Cl)c1O	25	3	67*	1	11	1	81*	68*
CNC(=O)NC(=O)C(C)OC(=O)c1c2c(nc3ccccc13)/C(=C/c1cccs1)CC2 (stereo unspecified)	·	24	27*	0	14	1	30*	42*
O=C1NC(=O)/C(=C\c2ccc(Cl)nc2)S1	-8	1	-1	0	-3	0	·	·
CCCCCCc1cc2cc(-c3nnc(-c4cc(OC)c(OC)c(OC)c4)o3)c(=O)oc2cc1O	·	·	118*	·	·	·	130*	121*
